High-throughput results as filed in PubChem BioAssay.
PG9 Ab binder: binders of HIV-1 gp120 antibody PG9, primary screen, biochemical, TR-FRET. HIV-1 gp120 / PG9 antibody interaction. TR-FRET gp120-PG9 antibody binding. inhibition, % at 6.7 µM. 0.43% of 360,000 active; in the data active means inhibition above about 8.5%
NR2E3 ag-1: inhibitors of NR2E3-RetCOR corepressor binding, primary screen, NR2E3 agonist project, biochemical, TR-FRET, GST-NR2E3, biotin-RetCOR; Photoreceptor-specific nuclear receptor (Homo sapiens), Q9Y5X4; 1536-well; inhibition of corepressor binding, % at 4.78 µM; 0.12% of 320,000 active; AID 2300, 2010;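 active means percent inhibition above the cutoff of mean plus 3 SD of all tested compounds, set per screening campaign, cut at about 20% in these data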
Target sequence (Q9Y5X4 whole entry, looked up): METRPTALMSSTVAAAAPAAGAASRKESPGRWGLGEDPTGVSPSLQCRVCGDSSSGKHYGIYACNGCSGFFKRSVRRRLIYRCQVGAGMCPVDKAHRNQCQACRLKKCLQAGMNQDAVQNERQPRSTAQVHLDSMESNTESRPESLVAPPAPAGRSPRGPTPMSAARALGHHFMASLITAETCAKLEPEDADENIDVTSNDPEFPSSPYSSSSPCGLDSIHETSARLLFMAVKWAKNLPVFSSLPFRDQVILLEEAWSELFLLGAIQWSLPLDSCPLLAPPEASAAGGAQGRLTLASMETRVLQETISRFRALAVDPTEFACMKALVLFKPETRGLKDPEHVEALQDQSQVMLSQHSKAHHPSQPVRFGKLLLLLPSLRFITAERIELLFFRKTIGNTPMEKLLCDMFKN
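System: GST-tagged NR2E3 plus biotinylated RetCOR corepressor; Amount: 1.35 nM GST-tagged NR2E3 final; Dosing: single nominal compound dose of 4.8 µM; Schedule: 5 h incubation at 4 °C; Technique: TR-FRET with europium anti-GST and streptavidin-D2, 340 nm excitation; Controls: biotin wells as high control, 0.6% DMSO wells as low control.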
NR2E3 ag-2: NR2E3 agonists in two-hybrid cells, primary screen, cell-based, luminescence, CHO-S, Gal4-NCOR/VP16-NR2E3. luciferase. inhibition of corepressor binding, % at 3.98 µM. 0.35% of 360,000 active. AID 602229, 2012;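 active means inhibition above the mean of all tested compounds plus 3 SD, cut at about 70% in these data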;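 further: higher means lower luciferase signal from less NR2E3 corepressor binding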
Rev-erbA mod: modulators of Rev-erb alpha DNA binding, primary screen, biochemical, FITC-DNA, fluorescence polarization, uHTS; Rev-erbα–FITC-DNA binding, 90 min; activity, % at 10 µM; 0.79% of 370,000 active;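 active means activity above about 14%, limit read from the data; passing the limit was not always enough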
Rev-erbA confirm: modulators of Rev-erb alpha DNA binding, confirmation, biochemical, FITC-DNA, fluorescence polarization, single point. shares compounds with Rev-erbA mod. 90 min. activation, % at 25 µM. 61% of 3,000 active;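 active means activation at or above a set limit, or at least 3 SD above the negative control mean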
RORg DNA counter: modulation of RORgamma DNA binding, dose response, counter-screen for Rev-erb alpha modulator project, biochemical, fluorescence polarization, FITC-DNA | shares compounds with Rev-erbA mod | purified RORgamma protein-FITC-DNA binding | AID 1259320, 2017 | 8% of 910 active | IC50, µM;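 active means Compounds whose fitted half-maximal concentration for disrupting protein-DNA binding is below 10 micromolar; the record names Rev-erb in its text, so the target is in doubt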
A number is an active result; - = inactive; . = no result given. An excerpt weighted towards active compounds, which were near 1.5% of everything screened.

SMILES	PG9 Ab binder	NR2E3 ag-1	NR2E3 ag-2	Rev-erbA mod	Rev-erbA confirm	others
O=C1NC(=S)SC1=Cc1ccc(N(CCCl)CCCl)cc1	-	.	-	24	20
CN1/C(=C\C=C2C(=O)NC(=S)NC2=O)C(C)(C)c2ccccc21	-	.	-	25	53	RORg DNA counter=-
CC(=O)N1c2ccccc2C(c2ccccc2)=NCC1C(=O)NC1CCCCC1 (stereo unspecified)	.	.	.	-	.
CC1(C)OC(c2ccccc2)=C/C(=C/C=C2C(=O)NC(=S)NC2=O)O1	-	-	.	-	.
CCCCCn1c(=O)c(C(=O)Nc2ccccc2)c(O)c2ccccc21	-	-	-	21	-
CCCCCn1c(=O)c(C(=O)Nc2ccccn2)c(O)c2ccccc21	-	-	-	-	.
CCCCn1nnnc1C(c1cccs1)N1CCC2(CC1)C(=O)NCN2c1ccccc1 (stereo unspecified)	-	.	-	-	.
CCCCCCn1c(=O)c(C(=O)Nc2cnccn2)c(O)c2ccccc21	-	-	-	14	-
